Measured values as given in ChEMBL document CHEMBL1926558, “Searching for the Multi-Target-Directed Ligands against Alzheimer's disease: discovery of quinoxaline-based hybrid compounds with AChE, H₃R and BACE 1 inhibitory activities” (Bioorg Med Chem, 2011).
Values joined by “and” are separate entries in the source; they are usually repeats but may differ in a detail not shown here. Equal values may be shown once. Active and inactive are the calls of the source. No cut-off for these calls is given here.

What was measured:
Acetylcholinesterase [1] = target: T1, Acetylcholinesterase (Rattus norvegicus, UniProt P37136); experiment: Inhibition of AChE in rat cortex homogenates using acetylthiocholine iodide as substrate after 15 mins by Ellman's method
T1 sequence (P37136 whole entry): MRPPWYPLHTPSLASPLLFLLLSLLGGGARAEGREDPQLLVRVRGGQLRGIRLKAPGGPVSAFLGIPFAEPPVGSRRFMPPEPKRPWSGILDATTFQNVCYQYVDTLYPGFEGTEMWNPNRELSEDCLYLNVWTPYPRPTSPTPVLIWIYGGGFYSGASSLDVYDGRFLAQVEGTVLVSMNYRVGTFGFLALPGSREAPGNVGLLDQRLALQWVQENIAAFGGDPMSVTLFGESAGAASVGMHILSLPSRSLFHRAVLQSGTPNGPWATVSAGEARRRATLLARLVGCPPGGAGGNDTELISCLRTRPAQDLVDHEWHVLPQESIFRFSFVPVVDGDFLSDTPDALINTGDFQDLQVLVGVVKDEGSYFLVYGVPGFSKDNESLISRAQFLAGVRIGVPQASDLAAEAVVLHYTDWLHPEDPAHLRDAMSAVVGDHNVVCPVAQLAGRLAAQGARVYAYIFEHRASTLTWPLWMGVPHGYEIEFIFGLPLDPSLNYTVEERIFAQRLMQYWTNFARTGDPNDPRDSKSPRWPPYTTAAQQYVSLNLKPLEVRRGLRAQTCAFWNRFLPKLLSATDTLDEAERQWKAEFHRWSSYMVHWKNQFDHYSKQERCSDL

Histamine H3 receptor [2] = target: T2, Histamine H3 receptor (Homo sapiens, UniProt Q9Y5N1); experiment: Inverse agonist activity at histamine H3 receptor expressed in HEK293 cells co-transfected with pCRE-Luc gene assessed as inhibition of forskolin/histamine-induced cAMP accumulation after 5 hrs by luciferase reporter gene assay; format: functional, cell-based
Histamine H3 receptor [3] = target: T2, Histamine H3 receptor; experiment: Antagonist activity at histamine H3 receptor expressed in HEK293 cells co-transfected with pCRE-Luc gene assessed as inhibition of forskolin/histamine-induced cAMP accumulation after 5 hrs by luciferase reporter gene assay; format: functional, cell-based
[4] = target: Histamine H1 receptor (Homo sapiens) (UniProt P35367); experiment: Antagonist activity at histamine H1 receptor expressed in HEK293 cells co-transfected with pCRE-Luc gene assessed as inhibition of forskolin/histamine-induced cAMP accumulation at 1 uM after 5 hrs by luciferase reporter gene assay; format: functional, cell-based
Summary of the method: (§1)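 HEK-293 cells stably expressing H1R or H2R were grown in DMEM with 10% FBS and penicillin/streptomycin at 37 °C under 5% CO2. Transfectants were selected with 800 µg/mL G418. cAMP accumulation was induced by 1 µM histamine with test compound present and read out by CRE-luciferase transcription.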

[5] = target: Histamine H2 receptor (Homo sapiens) (UniProt P25021); experiment: Antagonist activity at histamine H2 receptor expressed in HEK293 cells co-transfected with pCRE-Luc gene assessed as inhibition of forskolin/histamine-induced cAMP accumulation at 1 uM after 5 hrs by luciferase reporter gene assay; format: functional, cell-based; summary of the method: as §1
Histamine H4 receptor [6] = target: T3, Histamine H4 receptor (Homo sapiens, UniProt Q9H3N8); experiment: Antagonist activity at histamine H4 receptor expressed in HEK293 cells co-transfected with pCRE-Luc gene assessed as inhibition of forskolin/histamine-induced cAMP accumulation at 1 uM after 5 hrs by luciferase reporter gene assay; format: functional, cell-based
Histamine H3 receptor [7] = target: T2, Histamine H3 receptor; experiment: Antagonist activity at histamine H3 receptor expressed in HEK293 cells co-transfected with pCRE-Luc gene assessed as inhibition of forskolin/histamine-induced cAMP accumulation at 1 uM after 5 hrs by luciferase reporter gene assay; format: functional, cell-based
Histamine H4 receptor [8] = target: T3, Histamine H4 receptor; experiment: Antagonist activity at histamine H4 receptor expressed in HEK293 cells co-transfected with pCRE-Luc gene assessed as inhibition of forskolin/histamine-induced cAMP accumulation after 5 hrs by luciferase reporter gene assay; format: functional, cell-based
Acetylcholinesterase [9] = target: Acetylcholinesterase (Homo sapiens, UniProt P22303)
Chain of Acetylcholinesterase (Homo sapiens, UniProt P22303) (P22303 whole entry): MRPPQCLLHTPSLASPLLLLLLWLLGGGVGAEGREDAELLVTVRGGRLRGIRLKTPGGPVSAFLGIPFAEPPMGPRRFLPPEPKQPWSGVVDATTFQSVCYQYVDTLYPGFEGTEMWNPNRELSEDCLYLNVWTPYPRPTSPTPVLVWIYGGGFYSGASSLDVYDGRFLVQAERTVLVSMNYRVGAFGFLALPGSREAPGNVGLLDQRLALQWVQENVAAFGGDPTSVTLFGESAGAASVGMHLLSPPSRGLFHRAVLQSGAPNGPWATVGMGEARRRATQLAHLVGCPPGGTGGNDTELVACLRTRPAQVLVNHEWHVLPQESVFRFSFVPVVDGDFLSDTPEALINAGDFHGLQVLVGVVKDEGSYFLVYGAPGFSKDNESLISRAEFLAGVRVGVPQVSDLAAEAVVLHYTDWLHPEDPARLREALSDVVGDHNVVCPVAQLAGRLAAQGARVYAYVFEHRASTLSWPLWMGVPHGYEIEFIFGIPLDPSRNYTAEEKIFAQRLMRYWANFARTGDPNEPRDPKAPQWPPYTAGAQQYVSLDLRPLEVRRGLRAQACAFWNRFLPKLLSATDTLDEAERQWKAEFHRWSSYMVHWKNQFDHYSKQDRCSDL

T3 sequence (Q9H3N8 whole entry): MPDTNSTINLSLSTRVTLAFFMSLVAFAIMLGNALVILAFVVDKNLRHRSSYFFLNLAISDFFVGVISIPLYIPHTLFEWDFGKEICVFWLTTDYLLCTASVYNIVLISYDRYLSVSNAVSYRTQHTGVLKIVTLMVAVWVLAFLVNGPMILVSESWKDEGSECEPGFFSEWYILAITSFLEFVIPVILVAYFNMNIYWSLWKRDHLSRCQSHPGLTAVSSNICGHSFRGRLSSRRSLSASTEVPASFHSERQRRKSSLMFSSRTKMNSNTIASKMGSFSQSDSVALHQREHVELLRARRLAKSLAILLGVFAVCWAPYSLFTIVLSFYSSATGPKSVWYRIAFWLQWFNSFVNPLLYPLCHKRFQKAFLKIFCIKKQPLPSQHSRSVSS
Chain of Histamine H2 receptor (Homo sapiens) (P25021 whole entry): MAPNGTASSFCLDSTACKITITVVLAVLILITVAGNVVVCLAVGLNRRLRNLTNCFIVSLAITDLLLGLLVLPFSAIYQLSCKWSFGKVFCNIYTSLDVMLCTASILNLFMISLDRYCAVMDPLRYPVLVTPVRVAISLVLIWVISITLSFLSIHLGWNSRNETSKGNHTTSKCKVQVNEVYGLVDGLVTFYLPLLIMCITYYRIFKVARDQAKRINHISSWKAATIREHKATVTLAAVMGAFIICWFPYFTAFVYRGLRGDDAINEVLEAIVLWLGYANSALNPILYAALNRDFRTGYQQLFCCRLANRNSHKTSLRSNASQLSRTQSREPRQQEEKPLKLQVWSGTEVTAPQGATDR
Chain of Histamine H1 receptor (Homo sapiens) (P35367 whole entry): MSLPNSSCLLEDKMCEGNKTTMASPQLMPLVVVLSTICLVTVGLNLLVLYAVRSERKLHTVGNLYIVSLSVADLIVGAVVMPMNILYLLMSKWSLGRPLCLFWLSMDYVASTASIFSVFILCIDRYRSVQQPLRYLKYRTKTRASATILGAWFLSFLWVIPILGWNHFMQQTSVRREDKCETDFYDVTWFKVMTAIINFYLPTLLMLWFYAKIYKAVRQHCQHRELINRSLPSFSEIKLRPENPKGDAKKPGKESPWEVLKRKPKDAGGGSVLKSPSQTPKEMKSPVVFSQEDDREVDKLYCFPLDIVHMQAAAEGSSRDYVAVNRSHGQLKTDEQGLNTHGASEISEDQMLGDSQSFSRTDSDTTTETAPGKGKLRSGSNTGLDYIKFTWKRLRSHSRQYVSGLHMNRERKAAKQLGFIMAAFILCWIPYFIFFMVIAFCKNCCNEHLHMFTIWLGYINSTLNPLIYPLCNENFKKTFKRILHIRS
T2 sequence (Q9Y5N1 whole entry): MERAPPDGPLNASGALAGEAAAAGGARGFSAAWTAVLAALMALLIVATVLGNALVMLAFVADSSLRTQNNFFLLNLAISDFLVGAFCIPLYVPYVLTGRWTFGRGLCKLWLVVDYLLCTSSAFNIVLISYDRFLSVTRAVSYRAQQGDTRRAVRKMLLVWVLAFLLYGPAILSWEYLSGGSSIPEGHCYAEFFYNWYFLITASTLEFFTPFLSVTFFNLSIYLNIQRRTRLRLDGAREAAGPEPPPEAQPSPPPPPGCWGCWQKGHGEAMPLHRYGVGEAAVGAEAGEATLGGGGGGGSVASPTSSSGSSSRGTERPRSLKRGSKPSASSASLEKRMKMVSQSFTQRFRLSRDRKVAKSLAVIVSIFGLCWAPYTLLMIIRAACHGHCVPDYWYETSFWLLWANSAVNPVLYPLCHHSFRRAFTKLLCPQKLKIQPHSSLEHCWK

SMILES	IC50 (Histamine H3 receptor [2]; hek293)	IC50 (Acetylcholinesterase [1]; read-out: IC50) [nM]	IC50 (Histamine H3 receptor [3]) [nM]	inhibition [4]	inhibition [5]	further results
Nc1nc2ccccc2nc1C(=O)NC1CCN(Cc2ccccc2)CC1	Not Active					IC50 (Acetylcholinesterase [1]): Not Active
CCN(CC)Cc1ccc(OCCNc2nc3ccccc3nc2N)cc1	Not Active	3870	182	inactive	inactive	inhibition (Histamine H4 receptor [6]): Active
Nc1nc2ccccc2nc1C(=O)Nc1ccc(CN2CCCCC2)cc1	Not Active	892				
Nc1nc2ccccc2nc1NCC(=O)NC1CCN(Cc2ccccc2)CC1	Not Active	1330				inhibition (Histamine H3 receptor [7]): 4.5%
Nc1nc2ccccc2nc1CNc1ccc(CN2CCCCC2)cc1	Not Active		130	inactive	inactive	IC50 (Acetylcholinesterase [1]): Not Active; inhibition (Histamine H4 receptor [6]): Active
S=C(NC1CCCCC1)N1CCC(c2cnc[nH]2)CC1 [THIOPERAMIDE]	Not Active			inactive	inactive	
Nc1nc2ccccc2nc1NCCCOc1ccc(CN2CCCCC2)cc1	Not Active	1930				
Nc1nc2ccccc2nc1NC(=O)c1ccc(CN2CCCCC2)cc1 [listing 1 of 3 here]		313	511			IC50 (Histamine H3 receptor [2]; read-out: IC50): 171 nM; IC50 (Histamine H4 receptor [8]; hek293): > 10000 nM
COc1cc2c(cc1OC)C(=O)C(Oc1ccc(CN3CCCC3)cc1)C2 (stereo not given)						IC50 (Acetylcholinesterase [9]): 50 nM
Nc1nc2ccccc2nc1NCc1ccc(CN2CCCCC2)cc1	Not Active	476				
Nc1nc2ccccc2nc1/N=C/c1ccc(CN2CCCCC2)cc1	Not Active	748				
Nc1nc2ccccc2nc1NC(=O)C1CCN(Cc2ccccc2)CC1	Not Active					IC50 (Acetylcholinesterase [1]): Not Active
Nc1nc2ccccc2nc1NCCOc1ccc(CN2CCCCC2)cc1	Not Active	1600	52.4	inactive	inactive	inhibition (Histamine H4 receptor [6]): Active
Nc1nc2ccccc2nc1NC(=O)c1ccc(CN2CCCCC2)cc1 [listing 2 of 3 here]		483	280			IC50 (Histamine H3 receptor [2]; read-out: IC50): 189 nM; IC50 (Histamine H4 receptor [8]): > 10000 nM
Nc1nc2ccccc2nc1NCC(=O)Nc1ccc(CN2CCCCC2)cc1	Not Active	1160				
Cl.Nc1nc2ccccc2nc1NC(=O)c1ccc(CN2CCCC2)cc1	Not Active					IC50 (Acetylcholinesterase [1]): Not Active; inhibition (Histamine H3 receptor [7]): 0.8%
Nc1nc2ccccc2nc1NC(=O)c1ccc(CN2CCCCC2)cc1 [listing 3 of 3 here]				inactive	inactive	inhibition (Histamine H3 receptor [7]): 74.4% and 65.3%; inhibition (Histamine H4 receptor [6]): Active
Nc1nc2ccccc2nc1C(=O)Nc1ccc(CN2CCCC2)cc1		1500	260	inactive	inactive	inhibition (Histamine H3 receptor [7]): 72.8%; IC50 (Histamine H3 receptor [2]; read-out: IC50): 378 nM; inhibition (Histamine H4 receptor [6]): Active
CN1CCN(Cc2ccc(OCCNc3nc4ccccc4nc3N)cc2)CC1	Not Active					IC50 (Acetylcholinesterase [1]): Not Active
Nc1nc2ccccc2nc1NCC(=O)Nc1ccc(CN2CCCC2)cc1	Not Active	1170				
